Reference: ChEMBL document CHEMBL1124650, “Structure-activity relationships among methoctramine-related polymethylene tetraamines. Chain-length and substituent effects on M-2 muscarinic receptor blocking activity” (J Med Chem, 1989)

Experiments:
Details in all cases: read-out: pA2 (converted)
[1] = target: T1, Muscarinic acetylcholine receptor M3 (Cavia porcellus, UniProt Q8VH26); test: (§1) Antagonist potency against carbachol induced contractions of isolated guinea pig ileum Muscarinic acetylcholine receptor; format: functional, tissue-based
T1 sequence (Q8VH26 whole entry): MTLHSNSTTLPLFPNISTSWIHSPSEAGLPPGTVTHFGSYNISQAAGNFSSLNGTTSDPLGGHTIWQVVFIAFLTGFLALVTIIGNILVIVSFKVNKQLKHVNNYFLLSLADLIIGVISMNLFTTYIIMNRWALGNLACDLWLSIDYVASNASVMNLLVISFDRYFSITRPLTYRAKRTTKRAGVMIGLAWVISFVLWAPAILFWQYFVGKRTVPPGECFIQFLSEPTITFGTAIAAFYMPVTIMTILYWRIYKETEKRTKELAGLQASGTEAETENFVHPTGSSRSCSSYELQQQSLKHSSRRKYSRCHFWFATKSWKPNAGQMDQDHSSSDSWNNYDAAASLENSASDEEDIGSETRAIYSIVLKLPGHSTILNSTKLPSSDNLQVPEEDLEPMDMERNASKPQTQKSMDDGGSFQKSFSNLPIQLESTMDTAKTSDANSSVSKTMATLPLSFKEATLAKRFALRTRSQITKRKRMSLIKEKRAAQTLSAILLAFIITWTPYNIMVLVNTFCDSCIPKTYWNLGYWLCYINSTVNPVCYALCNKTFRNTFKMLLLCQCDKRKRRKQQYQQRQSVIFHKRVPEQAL

[2] = target: Muscarinic acetylcholine receptor M2 (Cavia porcellus); test: Antagonist potency against muscarinic receptors was assed by antagonism of carbachol induced inhibition of electrically stimulated guinea pig atria
[3] = target: T1, Muscarinic acetylcholine receptor M3; test: as §1; format: functional, tissue-based; remark: listed apart in the source
Outline: (§2)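 Mounted in PSS at 37 °C with isotonic recording and 30 min equilibration. Carbachol curves (0.01-10 μM) were run at 30-min intervals, the second serving as control. A repeat curve followed 30 min antagonist incubation. pA2 came from Schild plots constrained to slope -1.0, using three antagonist concentrations each tested ≥5 times.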

[4] = target: Muscarinic acetylcholine receptor M2 (Cavia porcellus); test: Antagonist potency against carbachol induced inhibition of electrically stimulated guinea pig atria Muscarinic acetylcholine receptor
[5] = target: Muscarinic acetylcholine receptor M2 (Cavia porcellus); test: as above; remark: listed apart in the source
[6] = target: Muscarinic acetylcholine receptor M2 (Cavia porcellus); test: as above; remark: listed apart in the source
[7] = target: T1, Muscarinic acetylcholine receptor M3; test: Antagonist potency against carbachol induced contractions of isolated guinea pig ileum Muscarinic acetylcholine receptor; Inactive up to 10 uM; format: functional, tissue-based; outline: as §2

| Structure (SMILES) | Kb [3] | Kb [4] | other results |
| --- | --- | --- | --- |
| COc1ccccc1CNCCCCCCN(C)CCCCCCCCN(C)CCCCCCNCc1ccccc1OC |  |  | Kb [1]: 0.417 µM; Kb [2]: 0.0102 µM |
| Clc1ccccc1CNCCCCCCNCCCCCCCCNCCCCCCNCc1ccccc1Cl | 2.82 µM | 0.0661 µM |  |
| c1coc(CNCCCCCCNCCCCCCCCNCCCCCCNCc2ccco2)c1 | 0.851 µM |  | Kb [5]: 0.00912 µM |
| c1ccc(CNCCCCCCNCCCCCCCCNCCCCCCNCc2ccccc2)cc1 | 2.19 µM | 0.0832 µM |  |
| Fc1ccc(CNCCCCCCNCCCCCCCCNCCCCCCNCc2ccc(F)cc2)cc1 | 2.4 µM | 0.129 µM |  |
| O=[N+]([O-])c1ccc(CNCCCCCCNCCCCCCCCNCCCCCCNCc2ccc([N+](=O)[O-])cc2)cc1 | 1.32 µM | 0.0955 µM |  |
| COc1ccccc1CNCCCCCCNCCCCCCCCCCCCCCNCCCCCCNCc1ccccc1OC | 1.41 µM |  |  |
| COc1ccccc1CNCCCCCCNCCCCCCCCCCCNCCCCCCNCc1ccccc1OC | 2.29 µM | 0.0372 µM |  |
| COc1ccccc1CN(C)CCCCCCNCCCCCCCCNCCCCCCN(C)Cc1ccccc1OC |  |  | Kb [1]: > 10 µM; Kb [2]: 0.166 µM |
| Cc1ccc(CNCCCCCCNCCCCCCCCNCCCCCCNCc2ccc(C)cc2)cc1 | 2.34 µM | 0.166 µM |  |
| Clc1cccc(CNCCCCCCNCCCCCCCCNCCCCCCNCc2cccc(Cl)c2)c1 | 2.29 µM |  | Kb [6]: 0.186 µM |
| Cc1ccccc1CNCCCCCCNCCCCCCCCNCCCCCCNCc1ccccc1C | 2 µM | 0.0589 µM |  |
| COc1ccccc1CNCCCCCNCCCCCCCCNCCCCCNCc1ccccc1OC | 2.45 µM | 0.162 µM |  |
| COc1ccccc1CNCCCCCCNCCCCCCCCCCCCCNCCCCCCNCc1ccccc1OC | 1.23 µM | 0.0955 µM |  |
| CSc1ccccc1CNCCCCCCNCCCCCCCCNCCCCCCNCc1ccccc1SC | 0.589 µM | 0.0269 µM |  |
| c1cncc(CNCCCCCCNCCCCCCCCNCCCCCCNCc2cccnc2)c1 |  |  | Kb [1]: 4.9 µM; Kb [2]: 0.288 µM |
| c1ccc(CNCCCCCCNCCCCCCCCNCCCCCCNCc2ccccn2)nc1 |  |  | Kb [1]: 3.31 µM; Kb [2]: 0.0537 µM |
| Clc1ccc(CNCCCCCCNCCCCCCCCNCCCCCCNCc2ccc(Cl)cc2)cc1 | 2.34 µM | 0.178 µM |  |
| COc1ccc(CNCCCCCCNCCCCCCCCNCCCCCCNCc2ccc(OC)cc2)cc1 | 2.75 µM | 0.141 µM |  |
| Cc1ccc(CNCCCCCCNCCCCCCCCNCCCCCCNCc2ccc(C)o2)o1 |  |  | Kb [1]: 0.708 µM; Kb [2]: 0.00891 µM |
| COc1ccccc1CN(C)CCCCCCN(C)CCCCCCCCN(C)CCCCCCN(C)Cc1ccccc1OC |  |  | Kb [7]: > 10 µM; Kb [2]: 0.162 µM |
| COc1ccccc1CNCCCCCCCNCCCCCCCCNCCCCCCCNCc1ccccc1OC | 0.646 µM | 0.0275 µM |  |
| COc1cccc(CNCCCCCCNCCCCCCCCNCCCCCCNCc2cccc(OC)c2)c1 | 3.89 µM | 0.151 µM |  |
| COc1ccccc1CNCCCCCCNCCCCCCCCNCCCCCCNCc1ccccc1OC [METHOCTRAMINE] | 0.832 µM |  |  |
